# Source: PubChem
# This is a sample that favours compounds with a hit; in the whole collection about 2.4% have one here.
# Cneo AK release = causes C. neoformans cell lysis. adenylate kinase release luminescence, 4 h; normalised: neutral wells 0, clomiphene wells 100. lysis activity, % at 15 µM. 360,000 compounds, 0.2% hits;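 active = mean lysis activity across replicates of at least 80%, whatever share of replicates individually reach that level; inactive = mean lysis activity below 80%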
#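 Schedule: static 4 h at 37 °C with compound, 1 h detection; system: C. neoformans cells; benchmarks: Clomiphene as positive control; buffer or medium: fresh YPD medium; measure: luminescence rise reflecting yeast cell lysis; measured by: luminescent adenylate kinase detection reagent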
# GSIS activator = GLuc luminescence reporter in INS-1E cells, primary screen for activators of glucose-dependent secretion of insulin; INS-1E GLuc reporter insulin secretion, 2-3 h; activation, % at 16.6 µM; 370,000 compounds, 0.61% hits; AID 743287;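 active = lowest replicate activation of at least 40%, so every replicate reaches that level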
# dFosB act-1 = enhances mouse delta FosB homodimer DNA binding | P13346 | purified delta FosB, TAMRA-CDK5 oligo fluorescence polarization; percent of positive-control signal above neutral wells | activation, % at 25 µM | 340,000 compounds, 0.99% hits | AID 493131;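 active = mean activation above about 17%, with every replicate also reaching it, limit read from the data, passing the limit was not always enough; inconclusive = only one of the two conditions met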
# Target sequence (P13346 whole entry, looked up): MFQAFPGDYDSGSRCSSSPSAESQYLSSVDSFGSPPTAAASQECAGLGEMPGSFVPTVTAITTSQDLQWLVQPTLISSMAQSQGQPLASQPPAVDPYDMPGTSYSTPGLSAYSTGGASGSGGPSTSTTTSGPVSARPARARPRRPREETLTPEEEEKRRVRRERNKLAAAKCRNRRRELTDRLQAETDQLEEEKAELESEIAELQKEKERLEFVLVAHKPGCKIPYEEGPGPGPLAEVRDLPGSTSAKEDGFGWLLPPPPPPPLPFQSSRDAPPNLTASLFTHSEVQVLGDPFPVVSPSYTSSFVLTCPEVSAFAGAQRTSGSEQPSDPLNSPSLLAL
# Rtt109 HAT inh = inhibitors of Candida albicans Rtt109/Vps75 histone acetyltransferase. AID 540336. purified Rtt109/Vps75, ThioGlo CoA-SH fluorescence, 4 h. inhibition, % at 34.9 µM. Q5AAJ8. 330,000 compounds, 0.16% hits;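 active = inhibition of at least 50% in every replicate; inconclusive = best replicate reaches 50% inhibition but some replicates fall short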
# Target sequence (Q5AAJ8 whole entry, looked up): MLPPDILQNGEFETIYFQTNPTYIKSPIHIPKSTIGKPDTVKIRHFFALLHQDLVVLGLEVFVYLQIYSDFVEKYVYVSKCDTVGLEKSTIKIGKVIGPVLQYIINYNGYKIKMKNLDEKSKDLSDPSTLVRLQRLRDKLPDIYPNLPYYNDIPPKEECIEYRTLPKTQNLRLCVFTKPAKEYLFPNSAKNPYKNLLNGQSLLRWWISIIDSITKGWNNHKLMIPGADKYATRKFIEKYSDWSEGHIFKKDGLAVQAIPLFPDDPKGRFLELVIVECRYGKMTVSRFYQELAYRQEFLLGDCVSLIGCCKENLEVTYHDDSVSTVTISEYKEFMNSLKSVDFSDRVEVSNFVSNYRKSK
# Env fusion inh = HIV envelope-mediated fusion inhibition. HeLa-JRFL Env/CEM21 cell fusion, luciferase. inhibition, % at 12.3 µM. 360,000 compounds, 1.1% hits;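 active = mean replicate inhibition score of at least 50 and every replicate individually at or above 50; inconclusive = only one of the two criteria met; inactive = mean below 50 and not all replicates reaching 50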
# miR-122 sensor = miR-122 inhibition in Huh7 cells; Huh7 miR-122 Renilla luciferase sensor, 48 h; neutral wells = 0, positive control = 100; activation (reporter increase), % at 12.5 µM; AID 602342; 340,000 compounds, 0.3% hits;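 active = mean replicate activation score at least 90 and every replicate individually at or above 90; inconclusive = only one of the two criteria met; inactive = neither criterion met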;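 also: higher luciferase means less miR-122 activity so hits act as miR-122 inhibitors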
# dFosB act-2 = delta FosB (mouse) homodimer activation; 2,400 tested, under 10 active; shares compounds with dFosB act-1; purified delta FosB, TAMRA-CDK5 oligo fluorescence polarization; normalised: neutral wells 0, positive control 100; AID 588690; activation, % at 24.9 µM;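 active = highest replicate activation at or above 34% and every replicate reaching that threshold; inconclusive = meets only one of the two criteria; inactive = meets neither criterion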;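 also: higher polarization means more probe DNA bound by delta FosB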
# A number is an active result; . = inactive; ? = inconclusive; / = not tested or not shown.
SMILES,Cneo AK release,GSIS activator,dFosB act-1,Rtt109 HAT inh,Env fusion inh,miR-122 sensor,dFosB act-2
COc1ccccc1NC(=O)Cn1nnc(C(=O)NCCc2ccccc2)c1N,.,.,39.7,.,.,.,.
O=C(Nc1ccc(Br)cc1)c1ccc(Br)c(S(=O)(=O)Nc2cccnc2)c1,.,.,28,.,/,.,.
Cc1ccc(S(=O)(=O)Nc2ccc3c(c2)C(=O)N([C@@H](C)CO)C[C@H](C)[C@@H](CN(C)S(=O)(=O)c2ccc(Cl)cc2)OCCCC[C@@H](C)O3)cc1,.,.,/,/,.,.,/
COc1ccc(C(O)c2nc3ccccc3n2C)cc1OC (configuration not stated),.,/,.,.,74,.,/
O=C(NCC[C@@H]1CC[C@H](NC(=O)c2ccc3c(c2)OCO3)[C@H](CO)O1)Nc1ccc(Cl)cc1,.,.,/,/,.,/,/
Cc1noc(C)c1NC(=O)N(C)C[C@@H]1Oc2ccc(NS(=O)(=O)c3cn(C)cn3)cc2CC(=O)N([C@H](C)CO)C[C@@H]1C,.,.,/,/,.,.,/
COCC#Cc1ccc([C@H]2[C@H](CO)N3C(=O)CN(C(=O)Nc4cc(F)ccc4F)C[C@@H]23)cc1,/,.,/,/,/,/,/
COc1ccc2c(c1)c(=O)c(C(=O)c1ccc(F)cc1)cn2CC(=O)Nc1ccc(F)cc1,.,.,20,.,.,.,.
COc1cc(C(=O)NCc2ccc(C)cc2)ccc1OCc1c(C)noc1C,/,/,25,.,/,.,.
Cc1cc(NC(=O)CSc2nc3ccccc3c(=O)n2Cc2ccc(F)cc2)no1,/,/,42,.,.,/,.
C[C@@H]1CN([C@H](C)CO)C(=O)c2cc(-c3cccnc3)cnc2O[C@@H]1CN(C)Cc1ccccc1,/,.,/,/,.,.,/
CCCCN(CCCNC(=O)Cn1nc(CC)n2c(cc3sc(C)cc32)c1=O)Cc1ccccc1,.,.,34.7,.,.,.,.
CC(C)NC(=O)Nc1ccc2c(c1)C(=O)N([C@H](C)CO)C[C@@H](C)[C@H](CN(C)Cc1ccc(Cl)c(Cl)c1)OCCCC[C@H](C)O2,.,.,/,/,.,.,/
c1csc(C2=Nn3c(nnc3-c3ccncc3)SC2)c1,.,/,.,.,/,.,/
O=C(Nc1ccc(S(=O)(=O)Nc2cnc3ccccc3n2)cc1)c1cccc(OC(F)F)c1,.,.,57,.,.,.,.
CCN(CC)S(=O)(=O)c1cc(C(=O)OCC(=O)c2ccc3c(c2)NC(=O)CO3)ccc1F,.,.,20.3,.,/,.,.
C[C@@H]1CCCCO[C@@H](CN(C)C(=O)Cc2ccccc2)[C@@H](C)CN([C@@H](C)CO)C(=O)c2cc(NS(=O)(=O)c3cccs3)ccc2O1,.,.,/,/,.,.,/
N#Cc1c(NC(=O)COC(=O)c2ccc(O)cc2O)sc2c1CCC2,.,.,38.9,.,.,/,.
CC(C)(C)n1nnnc1C(c1ccc(C(F)(F)F)cc1)N(Cc1ccc(F)cc1)Cc1ccco1 (configuration not stated),.,/,.,.,/,.,/
COc1ccccc1NC(=O)Nc1ccc2c(c1)CCC2,.,.,.,.,.,/,/
COc1ccc(-n2c(=S)[nH]c3cc(C(=O)Nc4cc(C(N)=O)ccc4OC)ccc3c2=O)c(OC)c1,.,.,32,.,.,.,.
Nc1nonc1-n1nnc(C(=O)N/N=C/c2ccc(Br)cc2)c1-c1ccc2c(c1)OCO2,.,.,21,.,.,.,.
O=C(Cc1ccccc1F)Nc1nc(-c2cccnc2)cs1,/,.,38.8,.,.,/,.
OC(c1ccccc1)(C1CCCCC1)C(CN1CCOCC1)c1ccccc1 (configuration not stated),.,.,.,.,.,.,/
COc1ccc(C23CC4CC(CC(C4)C2)C3)cc1C(=O)NCCN(C)C,.,.,.,.,.,.,/
SMILES,Cneo AK release,GSIS activator,dFosB act-1,Rtt109 HAT inh,Env fusion inh,miR-122 sensor,dFosB act-2
O=C(NCc1ccccn1)c1ccc2c(=O)n3nc(Nc4ccccc4)sc3nc2c1,.,.,26.8,.,.,/,.
Cc1cc(C(=O)Nc2cccc3c2O[C@@H](CN(C)CC2CC2)[C@@H](C)CN([C@H](C)CO)C3=O)n(C)n1,.,.,/,/,.,.,/
CCCCCCn1c(SCC(C)C)nc2c1c(=O)[nH]c(=O)n2C,.,71,.,.,/,.,/
CC(=O)c1ccc(OCC(O)CN2CCN(CCN3C(=O)c4cccc5cccc(c45)C3=O)CC2)cc1 (configuration not stated),/,.,38,.,.,/,.
COc1ccccc1NS(=O)(=O)c1ccc(Br)s1,.,/,.,.,.,.,/
Cc1ccccc1-c1cnc2c(c1)C(=O)N([C@H](C)CO)C[C@@H](C)[C@H](CN(C)Cc1ccncc1)O2,.,.,/,/,.,.,/
O=C(CN1C(=O)S/C(=C\c2ccccc2)C1=O)NNC(=O)c1ccccc1O,/,.,48.1,.,.,/,.
CCCNC(=O)C[C@H]1C[C@H]2c3cc(NC(=O)c4cccnc4)ccc3O[C@H]2[C@@H](CO)O1,.,.,/,/,.,.,/
COCC(=O)Nc1ccc2c(c1)C(=O)N(C)C[C@@H](OC)[C@@H](C)CN(Cc1cccnc1)[C@H](C)CO2,.,.,/,/,/,/,/
O=C(Cn1cnc2sc3c(c2c1=O)CCCC3)NCC(=O)Nc1ccc(F)cc1F,.,.,36,.,.,.,.
O=C(Nc1c(-c2ccccc2)nc2ncccn12)c1cc2ccccc2oc1=O,.,.,38,.,.,.,.
COc1ccc2nc(SCC(=O)Nc3ccc4sc(C)nc4c3)c(C#N)cc2c1,.,/,21,/,.,.,.
CO[C@@H]1CN(C)C(=O)c2ccc(NS(=O)(=O)c3ccc(-c4ccccc4)cc3)cc2OC[C@@H](C)NC[C@@H]1C,/,.,/,/,/,/,/
Nc1c(C(=O)NCc2ccc3c(c2)OCO3)nnn1CC(=O)Nc1ccc(Br)cc1,.,.,51,.,.,.,.
Cc1cccc(NC(=O)NNC(=O)COc2ccc([N+](=O)[O-])cc2)c1C,.,.,31,.,.,/,.
O=C(c1ccc2c(c1)OCO2)N1CCc2ccccc21,/,.,.,.,.,.,/
COc1ccc2cc(C#N)c(SCC(=O)NNC(=O)Cc3ccccc3)nc2c1,.,/,68,.,.,.,.
COCC(=O)Nc1ccc2c(c1)OC[C@H](C)N(CCC(F)(F)F)C[C@H](C)[C@@H](OC)CN(C)C2=O,.,.,/,/,.,/,/
Cc1noc(C)c1S(=O)(=O)Nc1ccc2c(c1)C(=O)N([C@@H](C)CO)C[C@@H](C)[C@H](CN(C)C(=O)CCC(F)(F)F)OCCCC[C@H](C)O2,.,.,/,/,.,.,/
CCC(=O)NNC(=O)CCC(=O)Nc1ccc(C)cc1C,/,.,.,.,.,/,/
CC(=O)N(C)C[C@H]1Oc2ncc(C#Cc3ccccc3)cc2C(=O)N([C@H](C)CO)C[C@H]1C,.,.,/,/,.,.,/
COc1ccc(CN2CC3(CCN(S(=O)(=O)c4ccc(C)cc4)CC3)c3c([nH]c4cc(OC)ccc34)[C@H]2CO)cc1,/,.,/,/,/,/,/
COc1ccc(NC(=O)N(C)C[C@H]2Oc3c(NC(=O)NC(C)C)cccc3C(=O)N([C@@H](C)CO)C[C@@H]2C)cc1,.,.,/,/,/,.,/
